According to PMC2788794 (Chemistry & biology, 2009):

Assays:
[1] = test system: αIIbβ3 CHO K1 cells; assay: Cell adhesion inhibition assay with soluble peptides; format: cell-based; details: soluble peptide 1 pM to 100 µM; 0.5% GRGDSC monolayer; 300 µM cRGDFG
[2] = test system: platelets; details: cited from earlier work; for inhibition of Fbg binding to platelets: ref Bennett et al., 1988
[3] = test system: platelets; details: ref Bennett et al., 1988; cited from earlier work
[4] = test system: αIIbβ3 CHO K1 cells; assay: Adhesion of transfected cells to GRGDSC monolayer in presence of inhibitors; format: cell-based; details: 0.5% GRGDSC SAM
[5] = test system: αIIbβ3; details: platelets; ref Bennett et al., 1988; cited from earlier work
[6] = test system: αvβ3; details: ref Haubner et al., 1996; cited from earlier work
[7] = test system: CHO K1 cells; assay: Block of cell attachment to GRGDSC monolayer by cRGDFG; format: cell-based; details: cRGDFG 300 µM; 0.5% GRGDSC SAM
Method in brief: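 Untransfected CHO K1 cells (F12K, 10% FBS, 37 °C, 5% CO2) were seeded on 0.5% GRGDSC SAMs, with or without cRGDFG 300 µM. The GRGDSC surface was made by coupling cysteine-terminated peptide (1 mM, 37 °C, 1 h) to a maleimide-presenting monolayer with tri(ethylene glycol) background. Adherent cells were scored by optical microscopy.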

[8] = test system: αIIbβ3 CHO K1 cells; assay: Cell adhesion assay on self-assembled monolayers presenting immobilized peptides; format: cell-based; details: Fbg adsorbed on dodecanethiol (hydrophobic) monolayer; 300 µM cRGDFG

Molecule: AGDV
- block of cell attachment by soluble peptide to a monolayer presenting GRGDS [1]: blocked cell attachment
- inhibition of Fbg binding to activated platelets ([2]; soluble peptide competing with radiolabeled Fbg, ref Plow et al., 1985): failure of an AGDV peptide to inhibit Fbg binding

Molecule: HHLGGAKQAGDV
- block of cell attachment by soluble peptide to a monolayer presenting GRGDS [1]: blocked cell attachment

Molecule: LGGAKQAGDV
- inhibition of binding of A2A9 to platelets [3]: could inhibit the binding of A2A9
- inhibition of Fbg binding to platelets [2]: inhibited Fbg binding to platelets with an affinity comparable to that of RGDS

Molecule: PAC-1
- effect on adhesion of αIIbβ3 CHO K1 cells to a monolayer presenting GRGDSC ([4]; PAC-1 antibody together with cRGDFG 300 µM): prevented cell adhesion

Molecule: RGDS
- inhibition of PAC-1 binding [5]: blocked the binding of both PAC-1 and Fbg to platelets with equal potency
- inhibition of Fbg binding to platelets [2]: blocked the binding of both PAC-1 and Fbg to platelets with equal potency

Molecule: cRGDFG (head to tail)
- effect on adhesion of αIIbβ3 CHO K1 cells to a monolayer presenting GRGDSC ([4]; cRGDFG 300 µM): did not interfere with adhesion
- affinity for αvβ3 relative to that for αIIbβ3 [6]: approximately 1,400 fold
- block of attachment of CHO K1 cells to a monolayer presenting GRGDSC [7]: efficiently block the attachment

B1: Fbg: Human fibrinogen, plasma protein, adsorbed to hydrophobic monolayer as positive control (protein)
chain 1: ADSGEGDFLAEGGGVRGPRVVERHQSACKDSDWPFCSDEDWNYKCPSGCRMKGLIDEVNQDFTNRINKLKNSLFEYQKNNKDSHSLTTNIMEILRGDFSSANNRDNTYNRVSEDLRSRIEVLKRKVIEKVQHIQLLQKNVRAQLVDMKRLEVDIDIKIRSCRGSCSRALAREVDLKDYEDQQKQLEQVIAKDLLPSRDRQHLPLIKMKPVPDLVPGNFKSQLQKVPPEWKALTDMPQMRMELERPGGNEITRGGSTSYGTGSETESPRNPSSAGSWNSGSSGPGSTGNRNPGSSGTGGTATWKPGSSGPGSTGSWNSGSSGTGSTGNQNPGSPRPGSTGTWNPGSSERGSAGHWTSESSVSGSTGQWHSESGSFRPDSPGSGNARPNNPDWGTFEEVSGNVSPGTRREYHTEKLVTSKGDKELRTGKEKVTSGSTTTTRRSCSKTVTKTVIGPDGHKEVTKEVVTSEDGSDCPEAMDLGTLSGIGTLDGFRHRHPDEAAFFDTASTGKTFPGFFSPMLGEFVSETESRGSESGIFTNTKESSSHHPGIAEFPSRGKSSSYSKQFTSSTSYNRGDSTFESKSYKMADEAGSEADHEGTHSTKRGHAKSRPVRGIHTSPLGKPSLSP
chain 2: QGVNDNEEGFFSARGHRPLDKKREEAPSLRPAPPPISGGGYRARPAKAAATQKKVERKAPDAGGCLHADPDLGVLCPTGCQLQEALLQQERPIRNSVDELNNNVEAVSQTSSSSFQYMYLLKDLWQKRQKQVKDNENVVNEYSSELEKHQLYIDETVNSNIPTNLRVLRSILENLRSKIQKLESDVSAQMEYCRTPCTVSCNIPVVSGKECEEIIRKGGETSEMYLIQPDSSVKPYRVYCDMNTENGGWTVIQNRQDGSVDFGRKWDPYKQGFGNVATNTDGKNYCGLPGEYWLGNDKISQLTRMGPTELLIEMEDWKGDKVKAHYGGFTVQNEANKYQISVNKYRGTAGNALMDGASQLMGENRTMTIHNGMFFSTYDRDNDGWLTSDPRKQCSKEDGGGWWYNRCHAANPNGRYYWGGQYTWDMAKHGTDDGVVWMNWKGSWYSMRKMSMKIRPFFPQQ
chain 3: YVATRDNCCILDERFGSYCPTTCGIADFLSTYQTKVDKDLQSLEDILHQVENKTSEVKQLIKAIQLTYNPDESSKPNMIDAATLKSRKMLEEIMKYEASILTHDSSIRYLQEIYNSNNQKIVNLKEKVAQLEAQCQEPCKDTVQIHDITGKDCQDIANKGAKQSGLYFIKPLKANQQFLVYCEIDGSGNGWTVFQKRLDGSVDFKKNWIQYKEGFGHLSPTGTTEFWLGNEKIHLISTQSAIPYALRVELEDWNGRTSTADYAMFKVGPEADKYRLTYAYFAGGDAGDAFDGFDFGDDPSDKFFTSHNGMQFSTWDNDNDKFEGNCAEQDGSGWWMNKCHAGHLNGVYYQGGTYSKASTPNGYDNGIIWATWKTRWYSMKKTTMKIIPFNRLTIGEGQQHHLGGAKQAGDV
- adhesion and spreading of αIIbβ3 CHO cells on adsorbed Fbg (positive control) [8]: adhered and spread
